Source: PubChem BioAssay AID588776 (Johns Hopkins Ion Channel Center, 2011)
Activity calls are given as the source filed them.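 Rule for the calls: active = peak inhibition of the KCNK3 potassium channel above 30% at some tested dose, plus a fitted dose response curve; inactive = no inhibition at any dose, or no curve could be fitted.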

biological target: Potassium channel subfamily K member 3 (Rattus norvegicus) (UniProt O54912); assay: KCNK3 channel inhibition in expressing cells, SAR follow-up, selectivity assay for KCNK9 inhibitor project, cell-based, FluxOR thallium flux, CRC set 1 (AID 588776); settings: FluxOR thallium flux fluorescence
Sequence (O54912 whole entry, looked up): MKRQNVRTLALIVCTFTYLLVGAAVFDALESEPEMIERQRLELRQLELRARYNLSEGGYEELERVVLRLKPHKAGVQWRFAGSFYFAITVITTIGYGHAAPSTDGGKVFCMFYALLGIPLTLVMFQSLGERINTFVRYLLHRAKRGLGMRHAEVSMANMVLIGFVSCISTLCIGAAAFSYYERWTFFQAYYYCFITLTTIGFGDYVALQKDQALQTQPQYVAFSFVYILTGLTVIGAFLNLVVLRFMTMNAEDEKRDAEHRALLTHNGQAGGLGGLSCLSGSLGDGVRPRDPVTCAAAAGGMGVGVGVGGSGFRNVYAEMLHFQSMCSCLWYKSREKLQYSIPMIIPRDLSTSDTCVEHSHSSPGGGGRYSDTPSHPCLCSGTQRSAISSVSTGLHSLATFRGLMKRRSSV
Outline: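 test system = tetracycline-induced KCNK3-expressing CHO cells | incubation = 90 min dye loading, 20 min compound exposure, both room temperature | signal = kinetic FluxOR thallium-flux fluorescence | read-out = baseline-normalized fluorescence change, IC50 and Hill fit | repeats = duplicate or more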

SMILES	IC50
CC(CCC1CCCC1)n1c(-c2ccco2)n[nH]c1=S (stereo not drawn)	2.36 µM
COc1ccc(CCSc2nnc(-c3ccco3)n2C(C)C2CC3CCC2C3)cc1OC (stereo not drawn)	15.5 µM
CC(C1CC2CCC1C2)n1c(SCC(=O)c2ccc(Cl)c(Cl)c2)nnc1-c1ccco1 (stereo not drawn)	7.94 µM
COc1cccc(C(=O)CSc2nnc(-c3ccco3)n2C(C)C2CC3CCC2C3)c1 (stereo not drawn)	14.7 µM
CC(CC1CC2CCC1C2)n1c(-c2ccco2)n[nH]c1=S (stereo not drawn)	15.8 µM
CC(C1CC2CCC1C2)n1c(SCC(=O)c2ccc3c(c2)OCO3)nnc1-c1ccco1 (stereo not drawn)	4.87 µM
CC(C1CC2CCC1C2)n1c(SCC(=O)c2ccccc2)nnc1-c1ccco1 (stereo not drawn)	1.22 µM
C[C@@H](C1CCCCC1)n1c(-c2ccco2)n[nH]c1=S	> 30 µM

same assay, conditions: FluxOR thallium flux fluorescence, at 30 µM (top of the series)

SMILES	flux ratio, lower = inhibition
CC(C1CC2CCC1C2)n1c(-c2cccc(N(C)C)c2)n[nH]c1=S (stereo not drawn)	inactive
CC(C1CC2CCC1C2)n1c(-c2ccc(N(C)C)cc2)n[nH]c1=S (stereo not drawn)	inactive
C[C@H](C1CCCCC1)n1c(-c2ccco2)n[nH]c1=S	inactive
CC(C1C2CCC1CC2)n1c(-c2ccco2)n[nH]c1=S (stereo not drawn)	inactive
CC(C1CC2CCC1C2)n1c(-c2ccncc2)n[nH]c1=S (stereo not drawn)	inactive
